The text below walks through data of ChEMBL document CHEMBL1131191, “De novo design, synthesis, and biological activities of high-affinity and selective non-peptide agonists of the delta-opioid receptor” (J Med Chem, 1998).

Assay [1] addresses Mu-type opioid receptor (Cavia porcellus, UniProt P97266). Briefly: Tested for electrically induced smooth muscle contractions from guinea pig ileum expressed in mu opioid receptors. The assay is classed as functional, tissue-based. A digest of the protocol: (§1)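 Electrically stimulated contractions of male Hartley guinea pig ileum longitudinal muscle–myenteric plexus (1 g tension, 0.4-ms pulses) or male ICR mouse vas deferens (0.5 g, 2.0-ms pulses, Mg-free Krebs). Baths at 37 °C, oxygenated Krebs, 0.1 Hz, supramaximal voltage. Agonist left 3 min. Percent inhibition of twitch height, IC50 from Hill fit, ≥4 tissues.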

Assay [2] addresses Delta-type opioid receptor (Mus musculus, UniProt P32300). Briefly: Tested for electrically induced smooth muscle contractions from mouse vas deferens expressed in delta opioid receptors. The assay is classed as functional. A digest of the protocol: as §1
Assay [3] addresses Delta-type opioid receptor (Rattus norvegicus, UniProt P33533). Briefly: Binding affinity was measured against Opioid receptor delta 1 using [3H]p-Cl-DPDPE as radioligand.
In assay [4] the target is Mu-type opioid receptor (Rattus norvegicus, UniProt P33535). Briefly: Binding affinity was measured against Opioid receptor mu 1 using [3H]-DAMGO as radioligand.
Assay [5] addresses Opioid receptors; mu & delta (Homo sapiens) (UniProt P41143+P35372). Briefly: It is the ratio of EC50(mu receptor) to that of EC50 for(delta receptor). The assay is classed as functional.
Assay [6] has as its target Mu-type opioid receptor (Cavia porcellus) (UniProt P97266). Briefly: Tested for electrically induced smooth muscle contractions from guinea pig ileum expressed in mu opioid receptors at 60 uM. It counts as functional, tissue-based.
The species entered for a further assay is Cavia porcellus. The experiment in a line: mu-opioid receptor antagonistic activity was measured in guinea pig ileum. The assay is classed as functional.
In assay [7] the target is Delta-type opioid receptor (Homo sapiens, UniProt P41143). Briefly: Binding affinity was measured against cloned human Opioid receptor delta 1 (wild-type,Wt).
Delta-type opioid receptor (Homo sapiens, UniProt P41143), sequence (P41143 whole entry): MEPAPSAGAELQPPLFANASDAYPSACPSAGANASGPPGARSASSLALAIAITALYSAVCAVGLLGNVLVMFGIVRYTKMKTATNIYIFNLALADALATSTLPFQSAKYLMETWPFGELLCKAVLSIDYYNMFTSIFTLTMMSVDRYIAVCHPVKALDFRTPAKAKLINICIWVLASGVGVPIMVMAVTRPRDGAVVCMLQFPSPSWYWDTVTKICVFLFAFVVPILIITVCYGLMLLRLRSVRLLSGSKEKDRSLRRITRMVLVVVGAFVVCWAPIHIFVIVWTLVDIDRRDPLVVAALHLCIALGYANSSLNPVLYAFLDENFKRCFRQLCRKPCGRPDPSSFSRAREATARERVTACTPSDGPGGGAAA

Delta-type opioid receptor (Rattus norvegicus, UniProt P33533), sequence (P33533 whole entry): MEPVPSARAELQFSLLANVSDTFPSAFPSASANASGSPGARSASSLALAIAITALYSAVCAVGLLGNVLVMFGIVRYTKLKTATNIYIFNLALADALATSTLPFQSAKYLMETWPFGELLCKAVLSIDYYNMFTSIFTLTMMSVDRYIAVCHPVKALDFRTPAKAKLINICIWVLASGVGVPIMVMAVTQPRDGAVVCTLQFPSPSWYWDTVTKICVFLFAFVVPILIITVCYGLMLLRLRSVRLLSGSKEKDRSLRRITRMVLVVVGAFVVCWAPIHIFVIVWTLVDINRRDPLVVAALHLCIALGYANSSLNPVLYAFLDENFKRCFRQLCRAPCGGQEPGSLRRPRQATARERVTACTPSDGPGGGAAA
Mu-type opioid receptor (Rattus norvegicus, UniProt P33535), sequence (P33535 whole entry): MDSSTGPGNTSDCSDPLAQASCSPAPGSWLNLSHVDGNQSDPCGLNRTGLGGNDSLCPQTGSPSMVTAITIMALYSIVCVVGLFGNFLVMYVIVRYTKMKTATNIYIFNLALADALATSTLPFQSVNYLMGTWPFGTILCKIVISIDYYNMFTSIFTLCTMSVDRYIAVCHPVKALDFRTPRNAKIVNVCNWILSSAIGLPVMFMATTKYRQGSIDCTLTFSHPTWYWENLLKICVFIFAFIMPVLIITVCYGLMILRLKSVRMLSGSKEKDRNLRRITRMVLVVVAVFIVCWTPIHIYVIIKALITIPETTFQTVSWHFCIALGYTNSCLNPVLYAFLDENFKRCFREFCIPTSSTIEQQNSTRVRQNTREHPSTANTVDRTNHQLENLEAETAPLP
Mu-type opioid receptor (Cavia porcellus, UniProt P97266), sequence (P97266 whole entry): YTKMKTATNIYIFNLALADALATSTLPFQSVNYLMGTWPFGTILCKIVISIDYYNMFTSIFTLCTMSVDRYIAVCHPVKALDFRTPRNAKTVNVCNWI
Delta-type opioid receptor (Mus musculus, UniProt P32300), sequence (P32300 whole entry): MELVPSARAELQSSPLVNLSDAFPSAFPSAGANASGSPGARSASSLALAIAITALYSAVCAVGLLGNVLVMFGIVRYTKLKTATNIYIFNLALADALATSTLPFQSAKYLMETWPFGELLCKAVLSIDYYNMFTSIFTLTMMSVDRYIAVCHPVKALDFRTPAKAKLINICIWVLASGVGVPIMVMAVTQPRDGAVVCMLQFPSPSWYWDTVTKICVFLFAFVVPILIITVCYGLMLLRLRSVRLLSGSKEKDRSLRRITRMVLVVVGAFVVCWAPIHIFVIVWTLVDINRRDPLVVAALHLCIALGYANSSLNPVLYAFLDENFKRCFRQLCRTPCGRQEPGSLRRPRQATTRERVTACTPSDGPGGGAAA
Opioid receptors; mu & delta (Homo sapiens), sequence (P35372 whole entry, looked up): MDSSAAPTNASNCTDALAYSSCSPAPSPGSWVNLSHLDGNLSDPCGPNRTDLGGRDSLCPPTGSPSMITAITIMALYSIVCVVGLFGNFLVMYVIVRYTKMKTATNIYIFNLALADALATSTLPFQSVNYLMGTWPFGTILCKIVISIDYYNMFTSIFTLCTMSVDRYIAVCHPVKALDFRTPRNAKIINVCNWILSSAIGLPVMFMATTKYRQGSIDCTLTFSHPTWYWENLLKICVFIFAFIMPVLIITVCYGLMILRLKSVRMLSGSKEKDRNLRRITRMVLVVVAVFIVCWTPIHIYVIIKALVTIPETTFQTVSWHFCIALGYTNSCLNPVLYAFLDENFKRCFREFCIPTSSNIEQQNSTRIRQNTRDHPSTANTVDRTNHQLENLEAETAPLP
Opioid receptors; mu & delta (Homo sapiens), sequence (P41143 whole entry, looked up): as the sequence (P41143 whole entry) above
Mu-type opioid receptor (Cavia porcellus), sequence (P97266 whole entry): as the sequence (P97266 whole entry) above

Consider `CC(C)(C)c1ccc(C(c2cccc(O)c2)N2CCN(Cc3ccccc3)CC2)cc1` (single isomer, unassigned; (+)), for which the EC50 (commonly the midpoint of the concentration-response curve) at Mu-type opioid receptor [1] is 3000 nM; in assay [2], 210 nM.
`Oc1cccc(C(c2ccccc2)N2CCN(Cc3ccccc3)CC2)c1` (centres undefined): the IC50 (commonly the concentration that inhibits the measured activity by half) in assay [3] is 34 nM; on Mu-type opioid receptor [4] it was 500 nM. Further, the results for the EC50 (at Mu-type opioid receptor [1]; in assay [2]) were 1250 nM and 174 nM, respectively. Also, the Selectivity in assay [5] stood at 7.1.
In the case of `Cc1cc(O)cc(C)c1[C@@H](C)[C@H](N)C(=O)N[C@H]1C(=O)NCC(=O)N[C@@H](Cc2ccccc2)C(=O)N[C@@H](C(=O)O)C(C)(C)SSC1(C)C`, the IC50 stood at 5 nM in assay [3], 5000 nM in the assay listed under Cavia porcellus and 4300 nM at Mu-type opioid receptor [4]. It took 1.8 nM to reach a half-maximal effect in assay [2] (EC50). The inhibition (usually the relative decrease from the control value, in per cent) in assay [6] came out at 0%. For the same molecule, the Selectivity in assay [5] is above 33000.
On Mu-type opioid receptor [4], `C=CCN1C[C@H](C)N([C@H](c2ccc(C(=O)N(CC)CC)cc2)c2cccc(OC)c2)C[C@H]1C` [SNC-80] showed an IC50 of 2500 nM.
In the case of `COc1cccc(C(c2ccc(C(C)(C)C)cc2)N2CCN(Cc3ccccc3)CC2)c1` (centres undefined), the IC50 was 1800 nM in assay [3] and above 8000 nM at Mu-type opioid receptor [4].
Regarding `CC(c1cccc(O)c1)N1CCN(Cc2ccccc2)CC1` (centres undefined), the IC50 in assay [3] came to 610 nM; on Mu-type opioid receptor [4], 780 nM.
Take `CC(C)(C)c1ccc(C(c2cccc(O)c2)N2CCN(Cc3ccccc3)CC2)cc1` (stereo in doubt): the IC50 in assay [7] is 5.51 nM. Besides, the EC50 at Mu-type opioid receptor [1] was found to be 39000 nM; in assay [2] it was 85 nM.
For the molecule `C=CCN1C[C@H](C)N([C@H](c2ccc(C(=O)N(CC)CC)cc2)c2cccc(O)c2)C[C@H]1C`, the IC50 in assay [3] was 0.31 nM.
`Oc1cccc(CN2CCN(Cc3ccccc3)CC2)c1`: in assay [3], the IC50 came to 6400 nM.
Turning to `CC(C)(C)c1ccc(C(c2cccc(O)c2)N2CCN(Cc3ccccc3)CC2)cc1` (single isomer, unassigned; (-)), the EC50 was 7600 nM on Mu-type opioid receptor [1] and 360 nM in assay [2].
Turning to `Oc1cccc(C(c2ccc(-c3ccccc3)cc2)N2CCN(Cc3ccccc3)CC2)c1` (centres undefined), the values for the IC50 (in assay [3]; on Mu-type opioid receptor [4]) were 31 nM and 27000 nM, respectively.
Regarding `CC(C)CC(c1cccc(O)c1)N1CCN(Cc2ccccc2)CC1` (centres undefined), the IC50 was determined as 420 nM in assay [3] and 2100 nM at Mu-type opioid receptor [4].
